# Most compounds without a hit are left out; they make up all but 1.4% or so of the library.
# NR2E3 ag-1: human photoreceptor-specific nuclear receptor agonism | Q9Y5X4 | CHO-S Gal4-NCOR/VP16-NR2E3 two-hybrid, luciferase | hit rate 0.35% among 360,000 | inhibition of corepressor binding, % at 3.98 µM;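 active means inhibition above the mean of all tested compounds plus 3 SD, cut at about 70% in these data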;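 further: 0% = DMSO with NR2E3 transfected cells and 100% = cells lacking NR2E3 construct; higher means lower luciferase signal from less NR2E3 corepressor binding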
# PG9 binder: small molecules binding HIV-1 gp120 antibody PG9 | AID 624416 | hit rate 0.43% among 360,000 | inhibition, % at 6.7 µM | TR-FRET gp120-PG9 antibody binding; in the data active means inhibition above about 8.5%
# NR2E3 ag-2: NR2E3 (human) agonism. GST-NR2E3/biotin-RetCOR TR-FRET, 1536-well. AID 2300. hit rate 0.12% among 320,000. inhibition of corepressor binding, % at 4.78 µM;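 active means percent inhibition above the cutoff of mean plus 3 SD of all tested compounds, set per screening campaign, cut at about 20% in these data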;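 further: 0% = DMSO wells and 100% = biotin wells as full block of FRET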
#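 Material: NR2E3–RetCOR corepressor complex | Quantity: 1.35 nM GST-tagged NR2E3 final | Schedule: 5 h at 4 °C | Replication: Singlicate compound wells | Reagent: RetCOR corepressor, biotinylated, 7 nM | Controls: Biotin wells as high control, 0.6% DMSO wells as low control | Signal: TR-FRET, Eu(K)-anti-GST donor, streptavidin-D2 acceptor, ex 340, em 617/671 nm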
# Rev-erbA mod: modulates human Rev-erb alpha binding to DNA. P20393. hit rate 0.79% among 370,000. Rev-erbα–FITC-DNA binding, fluorescence polarization, 90 min. activity, % at 10 µM. AID 1259318;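 active means activity above about 14%, limit read from the data; passing the limit was not always enough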;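 further: 0% = DMSO wells with 35 nM protein and 100% = DMSO wells with 750 nM protein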
# Target sequence (P20393 whole entry, looked up): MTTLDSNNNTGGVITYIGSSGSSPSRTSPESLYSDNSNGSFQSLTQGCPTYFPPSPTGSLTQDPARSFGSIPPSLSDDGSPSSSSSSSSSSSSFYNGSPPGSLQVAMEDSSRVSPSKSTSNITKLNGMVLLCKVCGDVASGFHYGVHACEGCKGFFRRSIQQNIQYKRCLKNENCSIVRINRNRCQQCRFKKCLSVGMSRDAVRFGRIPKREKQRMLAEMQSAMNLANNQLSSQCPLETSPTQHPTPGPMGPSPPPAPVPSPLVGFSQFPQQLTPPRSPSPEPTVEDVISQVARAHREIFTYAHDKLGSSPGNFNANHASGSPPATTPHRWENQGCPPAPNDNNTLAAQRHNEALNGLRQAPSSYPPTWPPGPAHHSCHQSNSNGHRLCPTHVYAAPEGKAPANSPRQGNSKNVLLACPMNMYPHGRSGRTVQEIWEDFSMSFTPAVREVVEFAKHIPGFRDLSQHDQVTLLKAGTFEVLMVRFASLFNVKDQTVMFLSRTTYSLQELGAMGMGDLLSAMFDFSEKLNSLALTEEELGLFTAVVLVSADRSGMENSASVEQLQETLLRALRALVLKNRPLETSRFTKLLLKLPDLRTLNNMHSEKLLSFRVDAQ
# NR2E3 ag confirm: NR2E3 agonism confirmed in two-hybrid assay; inhibition, % at 3.98 µM; CHO-S mammalian two-hybrid NR2E3-NCOR, luciferase luminescence; shares compounds with NR2E3 ag-1; AID 624378; hit rate 51% among 2,300;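 active means average inhibition above a cutoff equal to the mean inhibition of all tested compounds plus one SD, cut at about 70% in these data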;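 further: 0% = DMSO in NR2E3 cells and 100% = DMSO in cells lacking NR2E3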
# GAL4-VP16 luc: counter-screen for NR2E3 agonists: GAL4-VP16 reporter inhibitors. shares compounds with NR2E3 ag-1. CHO-S GAL4-VP16 luciferase reporter, luminescence. inhibition, % at 3.98 µM. hit rate 29% among 2,300;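 active means mean inhibition above a cutoff equal to the average over all tested compounds plus one standard deviation, cut at about 70% in these data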;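 further: luciferase from a UAS reporter driven by GAL4-VP16 transactivation; 0% = DMSO with VP16-transfected cells and 100% = DMSO with cells lacking VP16; higher means less reporter light so more repression of VP16 activity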
# Active calls of the source: *; . = no result shown.
SMILES,NR2E3 ag-1,PG9 binder,NR2E3 ag-2,Rev-erbA mod,NR2E3 ag confirm,GAL4-VP16 luc
N#C/C(=C/c1ccc(N2CCOCC2)o1)C(=O)NC1CCCCC1,5,-14,-7,9,.,.
Cc1ccccc1Oc1cc(-n2ncc(Cl)c(Cl)c2=O)ncn1,49,0,-16,-2,63,-18
Cc1ccc(NS(=O)(=O)c2ccc(-c3coc(C)n3)cc2)c(Br)c1,57,1,-4,5,60,43
Fc1ccc2[nH]c3c(Cl)ncnc3c2c1,7,0,4,-6,.,.
O=C(CCCCCn1c(=S)[nH]c2cc3c(cc2c1=O)OCO3)N1CCN(Cc2ccccc2)CC1,0,4,2,17,.,.
COCCn1c(C)cc(C(=O)CSc2nnnn2C2CCCC2)c1C,56,0,1,-1,22,-54
O=C(c1cc(COc2ccc3ncccc3c2)on1)N1CCCC1,84*,-1,-1,-5,80*,61
FC(F)(F)c1ccccc1Cc1c(C2CCCCC2)nc2ccc(Cl)cn12,2,-1,.,1,.,.
COc1cccc(-c2nnc3sc(-c4ccco4)nn23)c1,-63,-1,2,-2,.,.
CCOC(=O)C1(Cc2cccc(Cl)c2)CCCN(C(=O)c2occc2C)C1 (centres undefined),-47,-1,1,2,.,.
COc1ccc(-c2cc(-n3c(C(F)(F)F)nc4ccccc43)n(CCC#N)n2)cc1,-1,2,2,5,.,.
NC(=O)Cc1nc2scc(-c3ccccc3)c2c(=O)[nH]1,0,-1,2,-6,.,.
Cc1[nH]c2ccccc2c1/C=N/NC(=O)c1cccc([N+](=O)[O-])c1,-1,0,-2,-5,.,.
Cc1ccccc1C(=O)Nc1ccc(C(=O)NNC(=O)CCCOc2ccc(Cl)cc2Cl)cc1,-16,0,3,0,.,.
O=C(c1cc2sccc2n1Cc1ccc(F)cc1)N1CCN(c2nc3ccccc3s2)CC1,74*,2,2,1,92*,64
O=C(NCCCN1CCOCC1)c1ccc(S(=O)(=O)Nc2ccccc2)cc1,19,1,-3,-3,.,.
Cc1ccc(OCCOC(=O)c2cc(S(=O)(=O)N3CCCCC3)ccc2N2CCOCC2)cc1,49,-1,3,-7,72*,52
CN(C)c1ccc(C(CNS(=O)(=O)c2ccc([N+](=O)[O-])cc2)N2CCOCC2)cc1 (centres undefined),-1,-4,2,6,.,.
Cc1cc(=O)oc2cc(OCC3CC(c4ccccc4)=NO3)ccc12 (centres undefined),-132,.,2,-1,.,.
Clc1ccccc1-c1ccc2ncnc(NCc3ccc4c(c3)OCO4)c2c1,6,-2,2,0,.,.
COc1ccccc1C(=O)N(CCC1CCCN1C)c1nc2ccccc2s1 (centres undefined),65,-1,8,0,30,-10
CCn1c(Cl)c(C=O)s/c1=N\S(=O)(=O)c1ccccc1,53,0,-3,2,24,15
Cc1nc(NC(=O)COC(=O)CNC(=O)c2ccco2)c(Cl)cc1Cl,-36,-4,.,1,.,.
Cc1cnc(NC(=O)C2CC(=O)N(c3ccc4c(c3)OCCO4)C2)s1 (centres undefined),55,-1,.,3,75*,25
O=C(Nc1ccc(S(=O)(=O)N2CCCC2)cc1)c1ccc(CN2CCc3ccccc3C2)cc1,54,0,1,-1,67,66
SMILES,NR2E3 ag-1,PG9 binder,NR2E3 ag-2,Rev-erbA mod,NR2E3 ag confirm,GAL4-VP16 luc
CCOc1ccc(NS(=O)(=O)c2ccc3c(c2)N(C(C)=O)CCS3)cc1,55,-2,3,-3,7,13
CN(C)S(=O)(=O)c1ccc(NC(=O)N2CCN(c3cccc(C(F)(F)F)c3)CC2)cc1,49,-1,1,1,80*,69
Cc1nc2ccc(S(=O)(=O)Nc3cc(-c4nc5cccnc5s4)ccc3C)cc2s1,-58,-1,0,10,.,.
N#Cc1c(Cl)nc(-c2ccncc2)nc1-c1ccccc1,-24,1,3,6,.,.
O=[N+]([O-])c1ccc(O)c2cccnc12,8,-3,-5,4,.,.
COc1cccc(CNc2nc3cc(-c4ccc(OC)cc4C)sc3c(=O)n2C)c1,-16,-1,.,3,.,.
O=C(C1=C(O)C(=O)N(c2nccs2)C1c1ccccc1)c1cc2ccccc2o1 (centres undefined),66,9,7,3,95*,71*
Cc1ccc(S(=O)(=O)n2ccc3c(OCCOCCNCc4ccc(F)cc4)cccc32)cc1,63,-1,-2,0,34,40
CCN(CC)c1ccc(S(=O)(=O)Nc2cc(Cl)ccc2Cl)cc1NC(=S)NC(=O)C1CCCC1,55,0,3,3,9,-6
CN(Cc1nc2ccccc2n1C)S(=O)(=O)c1ccc(Cl)cc1,-2,1,-1,-1,.,.
COc1ccc(C(=O)Nc2cccc(S(=O)(=O)N3CCCC3)c2)cc1S(=O)(=O)N1CCOCC1,-7,0,.,-9,.,.
Cn1nnnc1Sc1ncnc2scc(-c3ccccc3Br)c12,64,-2,3,-1,27,59
CC(C(=O)Nc1ccccc1)c1ccc(-c2ccccc2)c(F)c1 (centres undefined),74*,.,-3,.,52,54
COC(=O)c1cc(S(=O)(=O)N2CCN(c3cccc(OC)c3)CC2)cn1C,-19,0,-2,-1,.,.
O=C(Nc1nc(-c2ccccn2)cs1)Nc1ccc(F)cc1F,70*,0,0,1,36,-20
Cc1cccc(Cn2nnc3ccccc32)c1O,-20,0,2,1,.,.
COc1ccc(-c2cc(-c3ccc(O)cc3)nc(N)c2C#N)cc1,-22,3,2,2,.,.
N#C/C(=C(/O)COC(=O)c1cccnc1Cl)c1nc2ccccc2[nH]1,-19,3,-4,-4,.,.
NC(=O)c1nn(-c2ccccc2)nc1NC(=O)CSc1nnnn1-c1ccc(Cl)cc1,92*,1,-3,-1,97*,26
Cc1ccc(S(=O)(=O)Nc2ccccc2O)cc1,.,-1,.,7,.,.
CCOC(=O)C1(Nc2nccs2)Sc2ccccc2NC1=O (centres undefined),-48,0,0,8,.,.
O=C(Cc1ccc2c(c1)OCO2)NN=Cc1ccc([N+](=O)[O-])o1,8,-2,.,-3,.,.
COc1ccc(OC)c(N(CC(=O)N2CCC(C)CC2)S(=O)(=O)c2ccc(OC)c(OC)c2)c1,-16,0,1,2,.,.
O=C1/C(=C/c2ccco2)SC(=S)N1c1cccnc1,6,-3,.,-15,.,.
Cc1ccc(C)c(N2CCN(CCCNC(=O)Cn3c(=O)c4cccn4c4cccnc43)CC2)c1,-15,1,1,-1,.,.
CCOc1ccc(CNc2nnnn2C)cc1OC,9,-4,3,-3,.,.
